The IC50 is the concentration needed to halve the response being measured.

The values that follow come from ChEMBL document CHEMBL1131025, “14-Desoxy analogues of naltrindole and 7-spiroindanyloxymorphone: the role of the 14-hydroxy group at delta opioid receptors” (J Med Chem, 1998).

Each structure is given as a SMILES string.

For assay [1], the species on record is Cavia porcellus. Put plainly: (§1) Agonist activity (ability to decrease the twitch height of the electrically stimulated smooth muscle) in electrically stimulated guinea pig ileum(GPI). The class given is functional, Muscle tissue. Put shortly: (§2)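 Electrically stimulated guinea pig ileum. Agonism read as a drop in twitch height. Compounds were first tested at 1 μM. Full agonists were then run at 4-6 concentrations to build a dose-response curve and give the IC50 for half-maximal response (n ≥ 3). Partial responders were reported as percent of maximal agonist response.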

In assay [2] the target is Kappa-type opioid receptor (Cavia porcellus) (UniProt P41144). Put plainly: Antagonistic activity expressed as IC50 ratio against ethylketazocine (EK) Opioid receptor kappa 1 in smooth muscle preparations. In kind it is functional. Put shortly:
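Electrically stimulated guinea pig ileum. The preparation was preincubated 15 min with test compound (100 nM) before challenge with a standard agonist: morphine for μ, ethylketazocine for κ. The ratio is agonist IC50 with antagonist divided by control IC50 of agonist alone (n ≥ 3).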

Assay [3] is filed under the species Mus musculus. Put plainly: Agonist vas deferens(MVD). The class given is functional. Put shortly: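 Electrically stimulated mouse vas deferens. Agonism read as a drop in twitch height. Compounds were first tested at 1 μM. Full agonists were then run at 4-6 concentrations to build a dose-response curve and give the IC50 for half-maximal response (n ≥ 3). Partial responders were reported as percent of maximal agonist response.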

Assay [4] concerns the target Delta-type opioid receptor (Mus musculus) (UniProt P32300). Put plainly: Antagonistic activity expressed as IC50 ratio against DADLE-Opioid receptor delta 1 in smooth muscle preparations of mouse vas deferens(MVD). In kind it is functional. Put shortly:
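Electrically stimulated mouse vas deferens. The preparation was preincubated 15 min with test compound (100 nM) before challenge with the standard δ agonist DADLE. The ratio is DADLE IC50 with antagonist divided by control IC50 of DADLE alone (n ≥ 3).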

Assay [5] is filed under the species Cavia porcellus. Described as §1. The class given is functional, organism-based. As to conditions: Muscle tissue. Put shortly:
as §2

Assay [6] is filed under the species Cavia porcellus. The assay is described as follows: Antagonist potency (Ke) was evaluated in guinea pig ileum(GPI). In kind it is functional. In short, it runs like this: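 Antagonist potency came from IC50-ratio tests in which smooth muscle was preincubated 15 min with antagonist before agonist challenge.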
The species entered for assay [7] is Cavia porcellus. Put plainly: Agonist activity (ability to decrease the twitch height of the electrically stimulated smooth muscle) in electrically stimulated guinea pig ileum (GPI). In kind it is functional. Put shortly: as §2

Chain of Kappa-type opioid receptor (Cavia porcellus) (P41144 whole entry): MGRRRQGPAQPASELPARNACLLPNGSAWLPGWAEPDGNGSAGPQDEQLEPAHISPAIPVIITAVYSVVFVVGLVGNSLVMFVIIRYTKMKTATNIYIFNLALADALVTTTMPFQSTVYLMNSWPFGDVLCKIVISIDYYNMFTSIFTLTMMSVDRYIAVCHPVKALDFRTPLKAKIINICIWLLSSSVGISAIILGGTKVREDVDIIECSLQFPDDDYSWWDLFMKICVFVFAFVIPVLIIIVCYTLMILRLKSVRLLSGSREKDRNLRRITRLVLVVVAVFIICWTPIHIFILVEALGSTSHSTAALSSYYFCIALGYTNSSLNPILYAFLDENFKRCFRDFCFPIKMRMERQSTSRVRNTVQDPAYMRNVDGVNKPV
Chain of Delta-type opioid receptor (Mus musculus) (P32300 whole entry): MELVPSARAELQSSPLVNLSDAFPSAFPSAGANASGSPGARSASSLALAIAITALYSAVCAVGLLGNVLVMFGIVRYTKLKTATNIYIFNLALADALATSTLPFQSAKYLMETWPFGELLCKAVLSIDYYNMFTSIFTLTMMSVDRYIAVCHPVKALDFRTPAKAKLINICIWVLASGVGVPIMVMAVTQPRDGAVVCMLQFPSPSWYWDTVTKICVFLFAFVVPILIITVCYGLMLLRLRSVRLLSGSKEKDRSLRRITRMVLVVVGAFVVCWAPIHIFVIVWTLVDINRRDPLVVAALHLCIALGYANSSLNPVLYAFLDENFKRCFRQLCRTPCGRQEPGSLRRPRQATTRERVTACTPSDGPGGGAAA

With `CN1CC[C@]23c4c5ccc(O)c4O[C@H]2C(=O)C2(Cc4ccccc4C2)C[C@@]3(O)[C@H]1C5` [SPIROINDANYLOXYMORPHONE], the Max response in assay [1] is on record as 55%. Further, in assay [2], the IC50 ratio was found to be 1.
In assay [3], `CN1CCC23c4c5ccc(O)c4O[C@H]2C(=O)C2(Cc4ccccc4C2)CC3C1C5` (some centres not stated) yielded a Max response of 58.6%. Further, the IC50 ratio in assay [4] was 0.85. The compound also gave an IC50 in assay [5] of 153 nM.
For the compound `Oc1ccc2c3c1O[C@H]1c4[nH]c5ccccc5c4C[C@@]4(O)[C@@H](C2)N(CC2CC2)CC[C@]314` [NALTRINDOLE], the Max response amounted to 7.6% in assay [1] and 37.1% in assay [3].
`Oc1ccc2c3c1O[C@H]1c4[nH]c5ccccc5c4CC4C(C2)N(CC2CC2)CCC341` (some centres not stated): the Ke in assay [6] is given as 2.98. In addition, the Max response was determined as 16.85% in assay [7] and 22.6% in assay [3]. In addition, the values for the IC50 ratio in assay [2] and in assay [4] were 1.64 and 34.6, respectively.
